The values below come from ChEMBL document CHEMBL1123173, “Synthesis and antiherpes virus activity of phosphate and phosphonate derivatives of 9-[(1,3-dihydroxy-2-propoxy)methyl]guanine” (1986).

pIC50: −log10 of the molar value. Active and inactive are the calls of the source. The calls are words filed in the database; no cut-off is given here. Bounds are passed on as bounds.

One assay relates to MRC5. As to the kind of experiment: In vitro antiviral activity was measured against HCMV(AD-169) in MRC5 cells. Type of assay: functional. The conditions noted are these: Homo sapiens, read-out: ID50 (the source's name).
Assay [1] deals with Vero. As to the kind of experiment: In vitro antiviral activity was measured against HSV-1(F) in Vero cells. Type of assay: functional. The conditions noted are these: Chlorocebus sabaeus, read-out: ID50 (the source's name).
In assay [2] the test system is Vero. As to the kind of experiment: In vitro antiviral activity was measured against HSV-1 (MP-PAA/DHPG) in Vero cells. It counts as functional. The conditions noted are these: Chlorocebus sabaeus, read-out: ID50 (the source's name).
Assay [3] has as its system Mus musculus. As to the kind of experiment: (§1) Effect of oral treatment with compound on HSV-2 induced mortality in mice at 5 mg/kg dose; NS=Not significant. The arrangement: dose 5 mg/kg. Type of assay: functional, organism-based. The gist of the method:
(§2)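 Female Swiss-Webster mice, about 20 g, infected intraperitoneally with 5×10^4 PFU of HSV-2 strain G (about ten LD50). Oral dosing once every 24 h for 4 days, starting 24 h post-infection, with a saline-treated control group. Groups of 19–20 mice. Survivors were scored and compared by Fisher exact test. Mean survival time (days ± SD) was compared by Mann-Whitney U test. NS means p > 0.05.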

The test system of assay [4] is Mus musculus. The assay is described as §1. Details: dose 5 mg/kg. It counts as functional, organism-based. The gist of the method: (§3)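 Female Swiss-Webster mice (ca. 20 g) infected intraperitoneally with 5×10^4 PFU HSV-2 strain G (about ten 50% lethal doses). Oral dosing once every 24 h for 4 days, starting 24 h postinfection; saline controls. Survivors/total recorded, survivor increase tested by Fisher exact test; mean survival time (days ± standard deviation) compared by Mann-Whitney U test.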
This is another data set of the same source.

For assay [5], the system named is Mus musculus. As to the kind of experiment: Effect of oral treatment with compound on HSV-2 induced mortality in mice at 10 mg/kg dose. Type of assay: functional. The gist of the method: as §2
Assay [6] relates to Vero. As to the kind of experiment: In vitro antiviral activity was measured against HSV-1 (F delta 305) in Vero cells. It counts as functional. The conditions noted are these: Chlorocebus sabaeus, read-out: ID50 (the source's name).
For assay [7], the system named is Mus musculus. As to the kind of experiment: Effect of oral treatment with compound on HSV-2 induced mortality in mice at 20 mg/kg dose; 12/20. Type of assay: functional. A digest of the protocol:
as §2

For assay [8], the system named is Vero. As to the kind of experiment: In vitro antiviral activity was measured against HSV-2(G) in Vero cells. Type of assay: functional. The conditions noted are these: Chlorocebus sabaeus, read-out: ID50 (the source's name).
Assay [9] relates to Mus musculus. As to the kind of experiment: Effect of on mean survival time upon oral treatment on HSV-2 induced mortality in mice at 10 mg/kg dose. Type of assay: functional. The gist of the method: as §2
Assay [10] relates to Mus musculus. As to the kind of experiment: Effect of oral treatment with compound on HSV-2 induced mortality in mice at 5 mg/kg dose; 1/19. It counts as functional. A digest of the protocol:
as §2

Assay [11] concerns Mus musculus. As to the kind of experiment: Effect of on mean survival time upon oral treatment on HSV-2 induced mortality in mice at 5 mg/kg dose. Type of assay: functional. A digest of the protocol: as §2
Assay [12] relates to Mus musculus. As to the kind of experiment: Effect of on mean survival time upon oral treatment on HSV-2 induced mortality in mice at 20 mg/kg dose. Type of assay: functional. The gist of the method: as §2
For assay [13], the system named is Vero. As to the kind of experiment: In vitro anticellular activity was measured against vero cells. It counts as functional. The note with it: Chlorocebus sabaeus, read-out: ID50 (the source's name). The gist of the method: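 Cell proliferation assay in uninfected Vero cells.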
The test system of assay [14] is Mus musculus. As to the kind of experiment: Effect of oral treatment with compound on HSV-2 induced mortality in mice at 10 mg/kg dose; 2/20. It counts as functional. The gist of the method:
as §2

The test system of assay [15] is Mus musculus. As to the kind of experiment: (§4) Effect of oral treatment with compound on HSV-2 induced mortality in mice at 10 mg/kg dose; NS=Not significant. Type of assay: functional, organism-based. Details: dose 10 mg/kg. A digest of the protocol:
as §2

The test system of assay [16] is Mus musculus. As to the kind of experiment: Effect of oral treatment with compound on HSV-2 induced mortality in mice at 20 mg/kg dose. It counts as functional. A digest of the protocol: as §2
For assay [17], the system named is Mus musculus. As to the kind of experiment: Effect of oral treatment with compound on HSV-2 induced mortality in mice at 5 mg/kg dose; 8/20. It counts as functional. A digest of the protocol:
as §2

The subject of assay [18] is Mus musculus. As to the kind of experiment: Effect of oral treatment with compound on HSV-2 induced mortality in mice at 10 mg/kg dose; 3/20. Type of assay: functional. A digest of the protocol:
as §2

The subject of assay [19] is Mus musculus. The assay is described as §4. Type of assay: functional, organism-based. Details: dose 10 mg/kg. The gist of the method:
as §3
This is another data set of the same source.

The test system of assay [20] is Mus musculus. As to the kind of experiment: Effect of oral treatment with compound on HSV-2 induced mortality in mice at 20 mg/kg dose; 10/20. It counts as functional. The gist of the method: as §2
In assay [21] the test system is Mus musculus. As to the kind of experiment: Effect of oral treatment with compound on HSV-2 induced mortality in mice at 5 mg/kg dose. Type of assay: functional. A digest of the protocol: as §2
Assay [22] deals with Mus musculus. As to the kind of experiment: Effect of oral treatment with compound on HSV-2 induced mortality in mice at 5 mg/kg dose; 0/19. It counts as functional. The gist of the method:
as §2

The test system of assay [23] is Mus musculus. As to the kind of experiment: Effect of subcutaneous treatment with compound on HSV-2 induced mortality in mice at 5 mg/kg dose. Type of assay: functional. The gist of the method: (§5)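 Female Swiss-Webster mice, about 20 g, challenged intraperitoneally with 5×10^4 PFU of HSV-2 strain G (about ten LD50). Subcutaneous dosing once daily for 4 days, beginning 24 h after infection, with a saline control group. 15 mice per group. Survivor numbers were compared by Fisher exact test and mean survival time (± SD) by Mann-Whitney U test. NS means p > 0.05.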

Assay [24] has as its system Mus musculus. As to the kind of experiment: Effect of subcutaneous treatment with compound on HSV-2 induced mortality in mice at 1.5 mg/kg dose. Type of assay: functional. A digest of the protocol:
as §5

Assay [25] has as its system Mus musculus. As to the kind of experiment: Effect of oral treatment with compound on HSV-2 induced mortality in mice at 10 mg/kg dose; 6/20. It counts as functional. A digest of the protocol: as §2
The test system of assay [26] is Mus musculus. As to the kind of experiment: Effect of subcutaneous treatment with compound on HSV-2 induced mortality in mice at 5 mg/kg dose; 10/15. Type of assay: functional. The gist of the method: as §5
For assay [27], the system named is Mus musculus. As to the kind of experiment: Effect of subcutaneous treatment with compound on HSV-2 induced mortality in mice at 15 mg/kg dose. Type of assay: functional. The gist of the method: as §5
For assay [28], the system named is Mus musculus. As to the kind of experiment: Effect of oral treatment with compound on HSV-2 induced mortality in mice at 20 mg/kg dose; 11/20. Type of assay: functional. A digest of the protocol: as §2
Assay [29] has as its system Mus musculus. As to the kind of experiment: Effect of subcutaneous treatment with compound on HSV-2 induced mortality in mice at 1.5 mg/kg dose; 8/15. It counts as functional. A digest of the protocol:
as §5

The test system of assay [30] is Mus musculus. As to the kind of experiment: Effect of subcutaneous treatment with compound on HSV-2 induced mortality in mice at 15 mg/kg dose; 15/15. Type of assay: functional. A digest of the protocol:
as §5

For `Nc1nc(O)c2ncn(COC(CO)COP(=O)(O)O)c2n1` (stereo not drawn), the pIC50 in the assay on MRC5 is 4.92; with Vero [1], 6.70; in the assay with Vero [2], below 3.70; with Vero [6], 5.22; in the assay with Vero [8], 5.77; in the assay on Vero [13], 3.15. Further, the Survivor increase entry with Mus musculus [3] and in the assay on Mus musculus [15] was “inactive” in each case. Further, the MST increase result with Mus musculus [4] is “inactive”. For the same compound, in the assay on Mus musculus [5], the MST increase was below 0.01. For the same compound, the results for the Survivors with Mus musculus [7], with Mus musculus [10] and with Mus musculus [14] were 12, 1 and 2, respectively. Moreover, the figures for the MST in the assay on Mus musculus [9], with Mus musculus [11] and with Mus musculus [12] were 11.3 days, 10 days and 10.5 days, respectively. In the assay on Mus musculus [16], the Survivor increase is on record as 0.002. Moreover, in the assay on Mus musculus [16], the “p-value for mean survival time increase” value is recorded as below 0.001.

On to `Nc1nc2c(ncn2COC2COP(=O)(O)OC2)c(=O)[nH]1` (stereo not drawn), for which the pIC50 is 5.22 in the assay with MRC5; 5.70 in the assay on Vero [1]; 5.15 in the assay with Vero [2]; 6.30 with Vero [6]; 5.22 in the assay on Vero [8]; 4.40 with Vero [13]. Further, the Survivor increase entry in the assay on Mus musculus [3] and in the assay on Mus musculus [15] was “inactive” throughout. Besides, the Survivors is on record as 8 in the assay with Mus musculus [17], 3 in the assay on Mus musculus [18] and 10 in the assay on Mus musculus [20]. The MST increase entry in the assay with Mus musculus [4] and in the assay with Mus musculus [19] was “inactive” in each case. In addition, the MST stood at 10.6 days with Mus musculus [9], 10.4 days in the assay on Mus musculus [11] and 11.6 days in the assay with Mus musculus [12]. Further, in the assay with Mus musculus [16], the Survivor increase came to 0.01. Further, the “p-value for mean survival time increase” value in the assay on Mus musculus [16] was below 0.01.

Turning to `Nc1nc2c(ncn2COC(CO)CO)c(=O)[nH]1` [GANCICLOVIR], the pIC50 is 5.30 in the assay on MRC5; 6.70 in the assay with Vero [1]; 3.90 with Vero [2]; 5.00 with Vero [6]; 5.80 in the assay on Vero [8]; 3.35 in the assay on Vero [13]. For the same compound, the MST increase with Mus musculus [21] is below 0.01; in the assay on Mus musculus [23] it was below 0.001; in the assay with Mus musculus [24], below 0.001; in the assay with Mus musculus [5], below 0.025; with Mus musculus [27], below 0.001. The Survivors was found to be 0 with Mus musculus [22]; 6 with Mus musculus [25]; 10 in the assay with Mus musculus [26]; 11 in the assay with Mus musculus [28]; 8 in the assay with Mus musculus [29]; 15 in the assay on Mus musculus [30]. Moreover, the Survivor increase with Mus musculus [23] is on record as below 0.001; in the assay on Mus musculus [24] it was 0.01; in the assay with Mus musculus [27], below 0.001; with Mus musculus [16], 0.005. Moreover, the Survivor increase entry with Mus musculus [3] and with Mus musculus [15] was “inactive” throughout. In addition, the MST in the assay with Mus musculus [9] stood at 10.9 days; with Mus musculus [11] (5 mg/kg), 11.3 days; in the assay on Mus musculus [12] it was 11.9 days. Further, the “p-value for mean survival time increase” value with Mus musculus [16] is reported as below 0.01.
